# Measured values of several laboratories.
# Each line is one published result; the experiments were not run side by side.
# Target: Serine/threonine-protein kinase LATS2 (LATS2, Homo sapiens, UniProt Q9NRM7)
# Sequence (Q9NRM7 1-1088, as in one of the studies): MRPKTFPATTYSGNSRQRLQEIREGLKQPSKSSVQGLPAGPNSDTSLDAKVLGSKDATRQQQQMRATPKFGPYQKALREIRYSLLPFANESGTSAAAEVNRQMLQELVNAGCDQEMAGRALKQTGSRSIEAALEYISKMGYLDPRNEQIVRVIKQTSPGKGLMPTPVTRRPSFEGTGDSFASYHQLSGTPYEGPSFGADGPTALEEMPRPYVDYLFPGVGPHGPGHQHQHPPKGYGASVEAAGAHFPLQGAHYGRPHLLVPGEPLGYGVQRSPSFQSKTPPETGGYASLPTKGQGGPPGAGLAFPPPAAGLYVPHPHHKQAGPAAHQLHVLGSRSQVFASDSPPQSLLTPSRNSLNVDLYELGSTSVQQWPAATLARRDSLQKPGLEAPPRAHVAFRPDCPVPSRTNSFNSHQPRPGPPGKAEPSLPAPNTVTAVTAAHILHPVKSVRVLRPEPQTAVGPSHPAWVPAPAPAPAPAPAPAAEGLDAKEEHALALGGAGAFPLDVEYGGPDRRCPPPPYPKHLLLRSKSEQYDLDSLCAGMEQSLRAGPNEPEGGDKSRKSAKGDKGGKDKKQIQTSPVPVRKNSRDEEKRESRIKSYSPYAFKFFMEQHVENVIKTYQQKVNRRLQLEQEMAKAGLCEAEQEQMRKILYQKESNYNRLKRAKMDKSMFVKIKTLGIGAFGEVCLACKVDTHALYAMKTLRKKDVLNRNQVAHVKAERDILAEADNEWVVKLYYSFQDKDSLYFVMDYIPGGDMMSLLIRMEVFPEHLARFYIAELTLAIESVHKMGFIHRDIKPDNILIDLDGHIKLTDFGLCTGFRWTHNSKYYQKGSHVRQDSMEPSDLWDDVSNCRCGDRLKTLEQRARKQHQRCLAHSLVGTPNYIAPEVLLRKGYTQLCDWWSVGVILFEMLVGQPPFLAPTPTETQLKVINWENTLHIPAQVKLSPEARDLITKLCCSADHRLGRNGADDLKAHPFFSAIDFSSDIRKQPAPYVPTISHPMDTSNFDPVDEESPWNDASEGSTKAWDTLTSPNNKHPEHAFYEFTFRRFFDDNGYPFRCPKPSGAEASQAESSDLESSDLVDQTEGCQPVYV
SMILES,observed,mode,technique,cells,tested at,quantity,result
O=C(Nc1cnn(-c2csc(C(=O)NC3COC3)c2)c1)Nc1c(F)cccc1Cl,enzyme activity,inhibitor,,,5 µM,remaining activity,104%
Nc1ncnc2occ(-c3ccc(NC(=O)Nc4cc(C(F)(F)F)ccc4F)cc3)c12,cell-free assay,inhibitor,,,20 µM,remaining signal,3.7%
COc1ccc2c(c1)O[C@H](c1ccc(OC)c(OC)c1)C[C@@H]2NC(=O)C1(c2ccc3c(c2)OC(F)(F)O3)CC1,cell-free assay,,competition with immobilised ligand,,1 µM,remaining binding,89%
Cc1ccc(C(=O)Nc2ccc(CN3CCN(C)CC3)c(C(F)(F)F)c2)cc1C#Cc1cnc2cccnn12,enzyme activity,inhibitor,,,23.5 nM,remaining activity,95%
O=C(Nc1cnn(-c2csc(C(=O)NC3COC3)c2)c1)Nc1ccccc1Cl,enzyme activity,inhibitor,,,5 µM,remaining activity,96%
Cn1cnc(Br)c1C1=CN(c2ncnc3[nH]cnc23)CCS1,enzyme activity,inhibitor,radiometric,,50 nM,inhibition,29.1%
COc1cc(-c2cc(-c3ccc(N4CCNCC4)cc3)cnc2C)cc(OC)c1OC,enzyme activity,inhibitor,,,1 µM,inhibition,2%
Cn1cncc1C1=CN(c2ncnc3[nH]cnc23)CCS1,enzyme activity,inhibitor,radiometric,,50 nM,inhibition,34.2%
CCN1CCN(Cc2ccc(NC(=O)c3ccc(C)c(/C=C/c4cnc5[nH]ccc5c4OC)c3)cc2C(F)(F)F)CC1,target engagement in cells,inhibitor,chemoproteomics,A-375,5 µM,inhibition,-21.8%
O=C(NCc1ncc(C(F)(F)F)cc1Cl)c1ccc2c(c1)C1(CCS(=O)(=O)CC1)[C@H](C1CC1)N2S(=O)(=O)c1ccc(F)cc1,cell-free assay,,competition with immobilised ligand,,1 µM,remaining binding,100%
Cc1cnn2ncc(-c3ccnc(N(C)C)n3)c2c1,binding,,,,1 µM,remaining binding,84%
CC(C)(O)[C@H]1CC[C@H](Nc2ccc3ncc(-c4cccc(C(F)(F)F)c4)n3n2)CC1,enzyme activity,inhibitor,,,1 µM,remaining activity,61.4%
